{
  "source": "ChEMBL document CHEMBL4513216",
  "about": "“Probing the Open Global Health Chemical Diversity Library for Multistage-Active Starting Points for Next-Generation Antimalarials” (ACS Infect Dis, 2020)",
  "data": [
    {"experiment": "Toxicity liver stage against HepG2, at 10uM", "assay_type": "cell-based", "design": "test concentration 10 uM, cell line HepG2-A16-CD81EGFP", "settings": "human, HepG2-A16-CD81EGFP cells; read-out: INHIBITION", "summary_of_the_method": "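Uninfected HepG2-A16-CD81EGFP cells, 3 × 10^3 per well, 1536-well, plated on prespotted compound at 10 μM final, parasite-free screening media added to match infected plates; puromycin 10 μM positive, DMSO 0.5% negative; run in parallel with 48 h PbLuc assay at 37 °C, 5% CO2; viability by CellTiter-Glo luminescence, normalized to controls.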", "units": {"cytotoxicity at 10 µM": "%"}, "values": [
      {"smiles": "CCNC(=O)c1cn(C(C)(C)C)c2ncccc12", "cytotoxicity at 10 µM": -1.28},
      {"smiles": "COc1ccc(CCC(=O)Nc2ccc3ncn(C)c(=O)c3c2)cc1", "cytotoxicity at 10 µM": 6.44},
      {"smiles": "CC(C)Nc1nc(N2CCCC2)nc2c1CN(C)CC2", "cytotoxicity at 10 µM": -0.376},
      {"smiles": "CCS(=O)(=O)N1C[C@H](c2nc(C)no2)C[C@H]2OCC[C@H]21", "cytotoxicity at 10 µM": -119},
      {"smiles": "Cc1ccc(C(=O)N2C[C@@H]3C[C@@H](c4nnc(C5CC5)o4)O[C@@H]3C2)s1", "cytotoxicity at 10 µM": -133},
      {"smiles": "Cc1ccc(NC(=O)CCc2cnn(C)c2)cc1F", "cytotoxicity at 10 µM": -1.69},
      {"smiles": "CC(C)c1nnc(NC(=O)N(C)Cc2ccc(C(N)=O)cc2)s1", "cytotoxicity at 10 µM": 12},
      {"smiles": "O=C(C1CC1)N1CCCCCC1C1CCN(c2ncccn2)CC1", "note": "(stereo unspecified)", "cytotoxicity at 10 µM": -9.56},
      {"smiles": "CCOC(=O)CN(CC(F)(F)F)C(=O)c1nc(C)n2ccccc12", "cytotoxicity at 10 µM": -20.9},
      {"smiles": "Cn1cc(CNC2CCc3ncnn3C2)c(-c2ccncc2)n1", "note": "(stereo unspecified)", "cytotoxicity at 10 µM": -8.55},
      {"smiles": "COc1ccccc1S(=O)(=O)N1CC(N(C)C)Cc2ccccc21", "note": "(stereo unspecified)", "cytotoxicity at 10 µM": 0.243},
      {"smiles": "CCS(=O)(=O)NCCNC(=O)c1cnc(-c2ccccc2)nc1", "cytotoxicity at 10 µM": 13.8},
      {"smiles": "Cc1cnn(CCNCC(=O)NC2(C#N)CCCC2)c1", "cytotoxicity at 10 µM": -13.2},
      {"smiles": "FC(F)Sc1ccc(NCc2nnc(C3CC3)o2)cc1", "cytotoxicity at 10 µM": 14.7},
      {"smiles": "CCc1cc(CNC(=O)C2CCCN(C(=O)NCC(C)C)C2)[nH]n1", "note": "(stereo unspecified)", "cytotoxicity at 10 µM": 7.23},
      {"smiles": "NC(=O)C(NC(=O)Cc1cnn(-c2ccccc2)n1)c1ccccc1", "note": "(stereo unspecified)", "cytotoxicity at 10 µM": -3.05},
      {"smiles": "CCn1cc(CNc2ccc(F)c(N3CCCS3(=O)=O)c2)cn1", "cytotoxicity at 10 µM": -17},
      {"smiles": "CCCN1CCCN(CCCOc2cccc(C#N)c2)CC1", "cytotoxicity at 10 µM": 18},
      {"smiles": "Cc1cc(C)c2c(c1)C(NC(=O)CSc1nnc[nH]1)CCO2", "note": "(stereo unspecified)", "cytotoxicity at 10 µM": -3.91},
      {"smiles": "Cc1cc(C(=O)Nc2cccn(Cc3ccc(F)cc3)c2=O)no1", "cytotoxicity at 10 µM": 3.15},
      {"smiles": "Cn1c(N)nnc1SCc1cc(Br)ccc1Cl", "cytotoxicity at 10 µM": -21.7},
      {"smiles": "Nc1nc(CN2CCN(c3nccs3)CC2)cs1", "cytotoxicity at 10 µM": 4.79},
      {"smiles": "CN(C(=O)c1cccn1C)C1CCC(NC(=O)OC(C)(C)C)CC1", "note": "(stereo unspecified)", "cytotoxicity at 10 µM": -4.18},
      {"smiles": "NC(=O)C(NC(=O)COC1CCCCC1)c1ccccc1", "note": "(stereo unspecified)", "cytotoxicity at 10 µM": -4.65},
      {"smiles": "CN(C)S(=O)(=O)N1CCCC1C(=O)N1CCSCC1", "note": "(stereo unspecified)", "cytotoxicity at 10 µM": 6.67},
      {"smiles": "Cc1cnn(CCCNC(=O)NCCC(=O)Nc2ccccc2)c1", "cytotoxicity at 10 µM": 2.72},
      {"smiles": "CC(NC(=O)NCCCN1CCCC1=O)c1ccc(Cl)s1", "note": "(stereo unspecified)", "cytotoxicity at 10 µM": -8.28},
      {"smiles": "CCO[C@@H]1CC[C@H]2[C@H]1OCCN2C(=O)c1nn(C)c2ccccc12", "cytotoxicity at 10 µM": -2.69},
      {"smiles": "CCOCC1CN(c2ncccn2)Cc2cnn(CC3CCOCC3)c21", "note": "(stereo unspecified)", "cytotoxicity at 10 µM": 2.97},
      {"smiles": "O=C(c1cnccn1)N1C[C@@H]2CN(Cc3cccnc3)CCO[C@@H]2C1", "cytotoxicity at 10 µM": 2.89},
      {"smiles": "COCCCN1CCN(c2ncnc3nc(C)cc(C)c23)CC1", "cytotoxicity at 10 µM": 1.54},
      {"smiles": "CCCc1nnc(NCCc2noc(C3CCCC3)n2)o1", "cytotoxicity at 10 µM": 20.2},
      {"smiles": "Cn1nc(CN2CCCCC(N)C2)c2c(Cl)cccc21", "note": "(stereo unspecified)", "cytotoxicity at 10 µM": -5.99},
      {"smiles": "CCc1cc(NCCNC(=O)c2cccnc2)n2nc(C)c(C)c2n1", "cytotoxicity at 10 µM": -3.05},
      {"smiles": "CN(Cc1nc(-c2ccccc2)no1)C(=O)CNS(C)(=O)=O", "cytotoxicity at 10 µM": 0.0773},
      {"smiles": "COCCCC1CCCCN1Cc1cc(F)ccc1-n1cccn1", "note": "(stereo unspecified)", "cytotoxicity at 10 µM": -3.13},
      {"smiles": "CCc1ccccc1OC1CN(C(=O)c2sccc2N)C1", "cytotoxicity at 10 µM": 14.4},
      {"smiles": "Cc1cccnc1CN1CCN(CC(=O)N(C)C)[C@@H]2CS(=O)(=O)C[C@@H]21", "cytotoxicity at 10 µM": -2.33},
      {"smiles": "COc1cc(F)ccc1C(C(=O)O)N1CCN(C2CCCCC2)CC1", "note": "(stereo unspecified)", "cytotoxicity at 10 µM": -8.93},
      {"smiles": "CC(C)c1nc(N2CC[C@@H](N(C)CCc3ccccn3)[C@H](O)C2)no1", "cytotoxicity at 10 µM": -0.662},
      {"smiles": "Clc1ccccc1CCn1ccnc1-c1cn(C2CCNCC2)nn1", "cytotoxicity at 10 µM": 0.33},
      {"smiles": "CC1(C(=O)N2CCC(n3cc(C4(O)CCCC4)nn3)CC2)CCCCC1", "cytotoxicity at 10 µM": 0.68},
      {"smiles": "CN(Cc1ccc(CCC(C)(C)O)cc1)Cc1cccc(O)c1", "cytotoxicity at 10 µM": -7.43},
      {"smiles": "Cc1ccc(OCC2CCCN(Cc3ccc(CO)o3)C2)cc1", "note": "(stereo unspecified)", "cytotoxicity at 10 µM": 5.66},
      {"smiles": "CCC(C)N(Cc1cccnc1)C(=O)CCSC", "note": "(stereo unspecified)", "cytotoxicity at 10 µM": 0.305},
      {"smiles": "COC[C@]1(O)CCN(Cc2ccc(N(C)C)nc2)CC1(C)C", "cytotoxicity at 10 µM": 7.63},
      {"smiles": "Cc1ccccc1C(C(=O)N1CCN(C(=O)c2ccc[nH]2)CC1)N(C)C", "note": "(stereo unspecified)", "cytotoxicity at 10 µM": -7.98},
      {"smiles": "Cn1c(CCC(=O)N2CCCC3(CNC(=O)O3)C2)nc2cccnc21", "note": "(stereo unspecified)", "cytotoxicity at 10 µM": 2.3},
      {"smiles": "CN(CCO)C1CCN(c2ncc3c(n2)CCN3c2ccccc2)CC1", "cytotoxicity at 10 µM": -2.3},
      {"smiles": "CC1(C)CN(C(=O)c2cnc(-c3ccccn3)nc2)CC[C@]1(C)O", "cytotoxicity at 10 µM": -2.52},
      {"smiles": "CN1CCC(N2CCN(C(C(=O)O)c3cccc4c3OCC4)CC2)CC1", "note": "(stereo unspecified)", "cytotoxicity at 10 µM": 11},
      {"smiles": "CC(C)C(Nc1nc(C(F)(F)F)nc2ccccc12)C(=O)O", "note": "(stereo unspecified)", "cytotoxicity at 10 µM": -1.98},
      {"smiles": "CCC(NC(=O)C(C)C)c1ccccc1C", "note": "(stereo unspecified)", "cytotoxicity at 10 µM": 5.81},
      {"smiles": "Cc1ccc([C@@H]2CN(S(=O)(=O)c3cc(C)ccc3F)C[C@H]2N(C)C)cc1", "cytotoxicity at 10 µM": -7.21},
      {"smiles": "COc1cccc(OCC2CCCN(Cc3ncc[nH]3)C2)c1", "note": "(stereo unspecified)", "cytotoxicity at 10 µM": 4.97},
      {"smiles": "COc1cn(-c2ccccc2)nc1C(=O)NCCN1CCCC(C)C1", "note": "(stereo unspecified)", "cytotoxicity at 10 µM": 2.12},
      {"smiles": "O=C(c1ccc(-n2cnnc2)cc1)N1CCC(Nc2cccnn2)CC1", "cytotoxicity at 10 µM": -6.12},
      {"smiles": "COc1ccccc1CC(=O)N1CCC(NCc2ccncc2)CC1", "cytotoxicity at 10 µM": -9.69},
      {"smiles": "Cc1nc2n(n1)CC(NCc1csc(-c3ccsc3)n1)CC2", "note": "(stereo unspecified)", "cytotoxicity at 10 µM": -0.544},
      {"smiles": "CCn1ccnc1CN1CCN(CC(=O)NC2CCOCC2)CC1", "cytotoxicity at 10 µM": -6.22},
      {"smiles": "c1ccc(-c2nc(CN3CCOC(Cn4cccn4)C3)co2)cc1", "note": "(stereo unspecified)", "cytotoxicity at 10 µM": 0.724},
      {"smiles": "Cc1cccc(N(C)S(=O)(=O)c2cc(C(=O)O)cs2)c1", "cytotoxicity at 10 µM": -6.12},
      {"smiles": "COc1c(Br)cc(Br)cc1CNC(C)Cn1cccn1", "note": "(stereo unspecified)", "cytotoxicity at 10 µM": 3.64},
      {"smiles": "CCc1nc(CN2CCCN(c3nccs3)CC2)no1", "cytotoxicity at 10 µM": -6.44},
      {"smiles": "CC(CCc1ccco1)NC(=O)Nc1cc(C(F)(F)F)c[nH]c1=O", "note": "(stereo unspecified)", "cytotoxicity at 10 µM": -6.9},
      {"smiles": "CN(C)c1cc(C(=O)N2CCCC(n3cccn3)C2)ccn1", "note": "(stereo unspecified)", "cytotoxicity at 10 µM": -0.781},
      {"smiles": "CN(C)c1cc(C(=O)N2CCN(c3cnccn3)CC2)ccn1", "cytotoxicity at 10 µM": -7.64},
      {"smiles": "Cc1nc(CN2CCOC(CNc3cccnn3)C2)cs1", "note": "(stereo unspecified)", "cytotoxicity at 10 µM": -12},
      {"smiles": "COC(=O)NCC1CCC2(CCNCC2)O1", "note": "(stereo unspecified)", "cytotoxicity at 10 µM": 1.82},
      {"smiles": "COc1ccc(CN2CCc3nnc(COCCN(C)C)n3CC2)cc1", "cytotoxicity at 10 µM": 4.5},
      {"smiles": "O=C(c1ccco1)N1C[C@@H]2OCCN(c3ncccn3)[C@@H]2C1", "cytotoxicity at 10 µM": 6.4},
      {"smiles": "CO[C@@H]1CCN(Cc2c(C)noc2C)[C@@H]2CN(Cc3cccnc3)C[C@@H]21", "cytotoxicity at 10 µM": 11.9},
      {"smiles": "CC(C)c1nn(C)c(N(C)C)c1CNC(C)c1ccc2c(c1)OCO2", "note": "(stereo unspecified)", "cytotoxicity at 10 µM": -4.49},
      {"smiles": "NC(c1ccc(Cl)cc1)c1cccs1", "note": "(stereo unspecified)", "cytotoxicity at 10 µM": -17.1},
      {"smiles": "Cc1csc([C@@H]2C[C@H]3CN(c4ncc(F)cn4)C[C@H]3O2)n1", "cytotoxicity at 10 µM": 6.88},
      {"smiles": "CN1CCC2(CC1)CN(CC1CC1)CC21CCNC1=O", "note": "(stereo unspecified)", "cytotoxicity at 10 µM": 2.02},
      {"smiles": "Cc1ccoc1C(=O)N1CCO[C@H]2[C@H](OCCN(C)C)CC[C@@H]21", "cytotoxicity at 10 µM": -5.88},
      {"smiles": "Cn1ccc(C(=O)N2CCC3(CCN3c3ncccn3)C2)n1", "note": "(stereo unspecified)", "cytotoxicity at 10 µM": 9.41},
      {"smiles": "CO[C@H]1CC[C@H]2[C@H]1OCCN2Cc1ccc(F)c(F)c1", "cytotoxicity at 10 µM": 22.3},
      {"smiles": "CC(C)NC(=O)N1Cc2nccn2CC(COc2cccnc2)C1", "note": "(stereo unspecified)", "cytotoxicity at 10 µM": 7.77},
      {"smiles": "Cn1cc(CN2CCCC3(CCN(c4nncs4)C3)C2)cn1", "note": "(stereo unspecified)", "cytotoxicity at 10 µM": 5.41}
    ]}
  ]
}
